Source: PubChem BioAssay
GSTO1 counter – blocks human GSTO1 in RBBP9 counter-screen | P78417 | recombinant GSTO1, activity-based probe fluorescence polarization | inhibition, % at 5.96 µM | 300,000 compounds, 1.1% hits | AID 1974;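 active = inhibition above the campaign mean inhibition plus 3 SD, cut at about 35% in these data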;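 also: 0% = GSTO1-1 with DMSO and 100% = wells lacking GSTO1-1 enzyme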
Target sequence (P78417 whole entry, looked up): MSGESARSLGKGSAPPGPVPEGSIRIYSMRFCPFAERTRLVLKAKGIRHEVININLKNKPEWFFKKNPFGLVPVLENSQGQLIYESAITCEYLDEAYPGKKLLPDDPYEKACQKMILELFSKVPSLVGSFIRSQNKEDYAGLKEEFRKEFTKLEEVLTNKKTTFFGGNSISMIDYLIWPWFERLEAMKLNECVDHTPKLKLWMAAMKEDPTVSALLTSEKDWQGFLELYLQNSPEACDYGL
Apaf1 inhib – human Apaf-1 inhibition. O14727. reconstituted apoptosome caspase-3 activity, DEVD-Rh110 fluorescence. inhibition, % at 20 µM. 330,000 compounds, 0.71% hits. AID 489030; active = inhibition of at least 40% at 20 µM;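 also: plate controls were DMSO wells for no effect and DEVD-CHO caspase inhibitor wells for full effect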
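Assay system: Apoptosome proteins | Medium: pH 7.5 Hepes buffer with CHAPS, BSA, DTT | Also added: Cytochrome c and DEVD-Rh110 substrate | Times: 30 min plus 50 min, RT | Detection: Rhodamine 110 fluorescence at Ex 480/Em 540 nm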
TDP2 absorb – blocks human TDP2 phosphodiesterase activity. 370,000 compounds, 0.34% hits. O95551. inhibition, % at 12.8 µM. recombinant TDP2, T5PNP hydrolysis, p-nitrophenol absorbance 415 nm;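 active = inhibition above the mean of all tested compounds plus 3 SD, set per campaign, cut at about 25% in these data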;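 also: 0% = DMSO with enzyme and 100% = buffer with substrate but no TDP2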
Target sequence (O95551 whole entry, looked up): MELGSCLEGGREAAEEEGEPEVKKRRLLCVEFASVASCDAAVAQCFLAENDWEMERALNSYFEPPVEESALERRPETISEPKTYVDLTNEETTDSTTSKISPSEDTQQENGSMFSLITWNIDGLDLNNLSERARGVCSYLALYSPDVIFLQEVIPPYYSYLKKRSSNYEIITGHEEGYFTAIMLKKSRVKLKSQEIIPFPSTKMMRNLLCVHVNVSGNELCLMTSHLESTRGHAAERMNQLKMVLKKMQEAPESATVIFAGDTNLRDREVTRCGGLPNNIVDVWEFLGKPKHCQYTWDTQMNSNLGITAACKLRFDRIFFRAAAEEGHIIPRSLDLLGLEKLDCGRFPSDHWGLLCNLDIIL
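Assay system: Recombinant human TDP2 | Quantity: 120 nM TDP2 per well | Incubation: 2 h at 37 °C | Signal: Epi absorbance | Evaluation: Percent inhibition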
PAD4 inh – PAD4 (human) enzyme inhibition; inhibition, % at 6.36 µM; Q9UM07; 330,000 compounds, 0.41% hits; AID 485272; recombinant PAD4, RCA probe fluorescence polarization;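 active = percent inhibition above a cutoff equal to the mean of all tested compounds plus 3 SD, cut at about 15% in these data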;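 also: 0% = PAD4 with RCA probe and DMSO and 100% = probe without PAD4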
Fh CTSL1 inh – blocks F. hepatica cathepsin L1 in PFM18AAP counter-screen | recombinant F. hepatica cathepsin L1, Z-Leu-Arg-MCA fluorescence | AID 1906 | 300,000 compounds, 0.49% hits | inhibition, % at 5.96 µM;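 active = inhibition above the mean of all tested compounds plus 3 SD, set per screening campaign, cut at about 17% in these data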;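 also: 0% = plate median of test compound wells and 100% = 1 µM Z-Phe-Ala-diazomethylketone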
GSTO1 confirm – confirmation of human GSTO1 inhibitors | shares compounds with GSTO1 counter | recombinant GSTO1, probe fluorescence polarization | inhibition, % at 5.96 µM | 2,400 compounds, 54% hits | AID 2176;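 active = inhibition above the primary screen's cutoff, its mean inhibition plus 3 SD, cut at about 35% in these data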;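 also: loss of polarization as inhibitors block binding of rhodamine sulfonate ester activity probe; 0% = GSTO1 with DMSO and 100% = wells lacking GSTO1 enzyme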
PAD4 FP conf – confirmation of human PAD4 inhibitors. shares compounds with PAD4 inh. recombinant PAD4, RCA probe fluorescence polarization. inhibition, % at 6.36 µM. 1,200 compounds, 28% hits;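 active = mean inhibition across replicates above the hit cutoff set by the earlier primary screen, cut at about 15% in these data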;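 also: inhibitors block active-site labeling by the probe so polarization falls; 0% = PAD4 with probe and DMSO and 100% = probe without PAD4 enzyme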
The depositor's hits bear a star; · = no result given. The list is not random: actives were taken first. Their share in the collection is about 1.8%.

SMILES	GSTO1 counter	Apaf1 inhib	TDP2 absorb	PAD4 inh	Fh CTSL1 inh	GSTO1 confirm	PAD4 FP conf
CCCC(C)C(=O)NC1CCCCN(Cc2ccc(C)cc2)C1=O (stereo not given)	·	·	3	·	·	·	·
CC(C)C[C@H]1COc2cccc(F)c2S(=O)(=O)N1C	·	·	0	·	·	·	·
CC(C)(C)c1ccc(S(=O)(=O)N2CCCC(C(=O)NCc3cccs3)C2)cc1 (stereo not given)	·	·	3	·	·	·	·
C/C(=C\C(=O)c1cccnc1)Nc1ccc(C(=O)O)cc1	0	-8	-8	4	0	·	·
CC(=O)NC1=C(Nc2ccc(N(C)C)cc2)C(=O)c2ccccc2C1=O	46*	24	-6	17*	9	5	-7
Cc1nn(-c2ccccc2)c2[nH]c(=O)c(CNc3ccc(N4CCOCC4)cc3)cc12	39*	28	14	20*	6	0	3
Cc1ccc(N=Cc2ccc[nH]2)c(O)c1	38*	18	-2	-18	0	2	·
CCCCC(=O)Nc1nnc(SCC(=O)NC2CCCC2)s1	7	3	6	-2	-2	·	·
CC1=C(Nc2ccc(C(=O)O)cc2)C(=O)c2ccccc2C1=O	30	18	1	0	-1	·	·
O=C(O)/C=C\C(=O)Nc1ccc(N2CCN(c3ccc(F)cc3)CC2)cc1	58*	12	14	24*	2	3	4
CCOc1ccc(S(=O)(=O)Nc2cc(Sc3ncn[nH]3)c3oc(=O)sc3c2)cc1	47*	-6	·	18*	-5	17	4
COc1ccc(OC)c(NC(=O)Nc2ccc(O)c3ccccc23)c1	61*	22	20	23*	1	-7	1
COC(=O)C1=C(C)N(C)C(=NCc2ccc3c(c2)OCO3)NC1c1cccc(Cl)c1 (stereo not given)	·	·	-1	·	·	·	·
O=C1c2ccccc2C(=O)N1CCCCSc1nnnn1-c1ccccc1	0	21	1	1	-5	·	·
COc1ccc(OC)c(N)c1	46*	15	12	38*	0	14	-4
COc1cccc2c1C(=O)c1c(O)c3c(c(O)c1C2=O)C[C@@](O)(C(=O)CO)C[C@@H]3O[C@H]1C[C@H](N)[C@@H](O)[C@H](C)O1	44*	56*	·	56*	5	33	64*
CCOc1ccc(C2OC34CCCCC3C(C#N)(C#N)C2(C#N)C(=N)O4)cc1OC (stereo not given)	39*	12	·	35*	-2	15	18*
CCCn1nc([N+](=O)[O-])c(C(C#N)c2nc3ccccc3s2)c(Cl)c1=O (stereo not given)	66*	19	4	19*	3	44*	23*
CN(C)c1ccc(N=Cc2cccn2C)cc1	83*	39	25*	25*	-3	3	-12
CCN(CC)S(=O)(=O)c1ccc(C)c(NS(=O)(=O)c2cc(/C=C/C(=O)O)cc(OC)c2OC)c1	39*	0	20	53*	4	24	-10
COc1ccc(-c2c[nH]c(=O)[nH]c2=O)cc1OC	-10	8	-1	-2	-1	·	·
Cc1ccc2c(c1)N(C(=O)CSc1nncn1C)C(C)(C)c1ssc(=S)c1-2	-4	11	-28	13	2	·	·
COC(=O)[C@]12C[C@H](CC(=O)NCCCCc3ccccc3)C(=O)N(Cc3cccc4ccccc34)C1=C[C@H](C1CCCC1)O[C@@H]2C	·	·	-2	·	·	·	·
CCc1cc(SC#N)cc(C)c1NC(=O)CCl	72*	1	-10	21*	1	74*	2
CCOc1cc2c(C#N)c(N(CC)CC)nc(N)c2c(N)n1	20	29	-1	-8	6	·	·
SMILES	GSTO1 counter	Apaf1 inhib	TDP2 absorb	PAD4 inh	Fh CTSL1 inh	GSTO1 confirm	PAD4 FP conf
COc1ccc(-c2sc3ccccc3c2-c2ccc(O)cc2)cc1	·	26	-1	1	·	·	·
COC(=O)[C@]12C[C@H](CC(=O)NCc3ccc(OC)c(OC)c3)C(=O)N(Cc3ccc4c(c3)OCO4)C1=C[C@H](C(C)C)O[C@@H]2C1CC1	·	·	-2	·	·	·	·
Cc1ccc2c(c1)N(CCCC(=O)NCc1c(F)cccc1F)C(=O)CO2	·	·	-1	·	·	·	·
Cc1[nH][nH]c(=O)c1C(c1c(C)[nH][nH]c1=O)c1cn(Cc2ccc(F)cc2)c2ccccc12	56*	·	·	24*	2	14	-17
CCn1c(-c2ccccc2)c(C(=O)CCl)c2ccccc21	60*	7	-1	21*	6	76*	42*
N#CC1=C(N)Oc2cc(N)ccc2C1c1ccc(F)cc1F (stereo not given)	-6	-2	-14	-13	1	·	·
Cn1c(=O)oc2cc(S(=O)(=O)Nc3ccccc3)ccc21	5	-5	-4	-3	-1	·	·
CC(C)NC(=O)N(C)C[C@H]1OCc2cn(nn2)CCCC(=O)N([C@H](C)CO)C[C@@H]1C	·	·	3	·	·	·	·
Nc1ccc(O)c2c1C(=O)c1ccccc1C2=O	49*	-4	3	49*	-1	37*	41*
COCCN(C(=O)COC(=O)c1cc2c(s1)CCC2)c1c(N)n(Cc2ccccc2)c(=O)[nH]c1=O	52*	25	4	5	-2	36*	·
Cc1ccc(S(=O)(=O)NCC2CCN(C(=O)C(=O)c3cccs3)CC2)cc1	·	·	9	·	·	·	·
CCOC(=O)N[C@H](C(=O)N1CCC[C@H]1C(=O)NC1CCCC1)C1CCCCC1	·	·	-4	·	·	·	·
CNc1ccc2c3c(cccc13)C(=O)N(C)C2=O	40*	5	-7	95*	1	31	86*
O=[N+]([O-])c1cc(Cc2ccccc2)cc(C=Nc2ccc(N3CCOCC3)cc2)c1O	69*	·	·	24*	6	5	-5
Cc1cc(C)c(NS(=O)(=O)c2ccc3c(c2)oc(=O)n3C)c(C)c1	·	·	-1	·	·	·	·
CCOCCCNC(=O)C1CCN(S(=O)(=O)c2cc3c(cc2Br)CCN3C(=O)CC)CC1	·	·	-10	·	·	·	·
O=C1C(Cl)=C(N2CCN(c3ccccc3[N+](=O)[O-])CC2)C(=O)c2ccccc21	82*	·	62*	29*	9	88*	8
COCCCNc1c2c3c(cccc3[nH]c1=O)C(=O)c1ccccc1-2	79*	16	1	135*	6	92*	151*
CNC1=C(N(C(C)=O)c2ccc(Br)cc2)C(=O)c2ccccc2C1=O	73*	·	53*	47*	33*	63*	16*
Cc1cc(C)c(S(=O)(=O)/N=C2/C=C(Sc3ncn[nH]3)C(=O)c3ccccc32)cc1C	84*	·	67*	30*	92*	87*	5
O=C(CCCSc1ccccc1)Nc1nc(-c2ccco2)c(-c2ccco2)s1	-9	·	-4	-17	-5	·	·
COCC(=O)N(C)[C@H]1C[C@H]2c3[nH]c4cccc(-c5cccc(F)c5)c4c3CCN2C(=O)[C@H]1[C@H](C)O	·	·	-6	·	·	·	·
